From ChEMBL document CHEMBL1152654, “Development of a highly water-soluble peptide-based human neutrophil elastase inhibitor; AE-3763 for treatment of acute organ injury” (Bioorg Med Chem, 2009)
The source made the active and inactive calls. No cut-off for these calls is given here.

Assays:
Hamster [1] = test: Inhibition of human neutrophil elastase-induced lung hemorrhage in hamster at 10 mg/kg/hr, iv administered as infusion; format: functional; conditions: Cricetinae
Outline: (§1)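 Hamster lung hemorrhage induced by HNE instillation, with compound delivered by iv infusion over more than 70 min. BALF collected 1 h after HNE and centrifuged; supernatant absorbance at 414 nm used as hemorrhage measure; % inhibition reported.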

Hamster [2] = test: Inhibition of human neutrophil elastase-induced lung hemorrhage in hamster at 3 mg/kg/hr, iv administered as infusion; format: functional; conditions: Cricetinae; outline: as §1
Hamster [3] = test: Inhibition of human neutrophil elastase-induced lung hemorrhage in hamster at 1 mg/kg/hr, iv administered as infusion; format: functional; conditions: Cricetinae; outline: as §1
Hamster [4] = test: Inhibition of human neutrophil elastase-induced lung hemorrhage in hamster at 30 mg/kg, iv administered as bolus dose; format: functional; conditions: Cricetinae
Outline: (§2)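 Hamster lung hemorrhage induced by HNE instillation; compound given as iv bolus. One hour after HNE, BALF collected and centrifuged; supernatant absorbance at 414 nm taken as hemorrhage; % inhibition reported.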

Hamster [5] = test: Inhibition of human neutrophil elastase-induced lung hemorrhage in hamster at 10 mg/kg, iv administered as bolus dose; format: functional; conditions: Cricetinae; outline: as §2
Hamster [6] = test: Inhibition of human neutrophil elastase-induced lung hemorrhage in hamster at 3 mg/kg, iv administered as bolus dose; format: functional; conditions: Cricetinae; outline: as §2
Hamster [7] = test: Inhibition of human neutrophil elastase-induced lung hemorrhage in iv dosed hamster administered as bolus dose; format: functional; conditions: Cricetinae; outline: as §2
Hamster [8] = test: Inhibition of human neutrophil elastase-induced lung hemorrhage in iv dosed hamster administered as infusion; format: functional, Cricetinae; outline: as §1
[9] = Aqueous solubility in water; format: physicochemical
Hamster [10] = test: Antiinflammatory activity in iv dosed hamster assessed as inhibition of LPS-induced lung edema; format: functional, Cricetinae
Outline: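 Hamsters given LPS intratracheally; jugular-vein infusion started immediately after LPS and continued up to 6 h. Whole-lung wet weight measured at 6 h after LPS and corrected for each animal's body weight.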

Mus musculus [11] = test: Toxicity in mouse assessed as overt effects up to 300 mg/kg, iv; format: organism-based; design: dose 300 mg/kg, route intravenous; conditions: in vivo
Mus musculus [12] = species: Mus musculus; conditions: C3H/HeN, 10 to 100 mg/kg

| SMILES | inhibition in vivo at 10 mg/kg/hr (Hamster [1]) [%] | inhibition in vivo at 3 mg/kg/hr (Hamster [2]) [%] | inhibition in vivo at 1 mg/kg/hr (Hamster [3]) [%] | inhibition in vivo at 10 mg/kg (Hamster [5]) [%] | inhibition in vivo at 3 mg/kg (Hamster [6]) [%] | also measured |
| --- | --- | --- | --- | --- | --- | --- |
| COC(=O)C(=O)[C@@H](NC(=O)[C@@H]1CCCN1C(=O)[C@@H](NC(=O)Cn1ccc(=O)n(CC(=O)O)c1=O)C(C)C)C(C)C | 94 | 43 | 32 |  |  |  |
| COC(=O)C(=O)[C@@H](NC(=O)[C@@H]1CCCN1C(=O)[C@@H](NC(=O)CN1CCN(CC(=O)O)C(=O)C1=O)C(C)C)C(C)C | 94 | 48 |  |  |  |  |
| Cc1cn(CC(=O)N[C@H](C(=O)N2CCC[C@H]2C(=O)N[C@H](C(=O)c2nc3ccccc3o2)C(C)C)C(C)C)c(=O)n(CC(=O)O)c1=O | 56 | 38 | 33 | 70 | 39 | inhibition in vivo at 30 mg/kg (Hamster [4]): 92% |
| CC(C)[C@H](NC(=O)[C@@H]1CCCN1C(=O)[C@@H](NC(=O)Cn1ccc(=O)n(CC(=O)O)c1=O)C(C)C)C(=O)c1nc2ccccc2o1 | 93 | 62 | 50 | 66 | 24 | inhibition in vivo at 30 mg/kg (Hamster [4]): 97% |
| CC(C)[C@H](NC(=O)[C@@H]1CCCN1C(=O)[C@@H](NC(=O)CN1CCN(CC(=O)O)CC1)C(C)C)C(=O)c1nc2ccccc2o1 | 87 | 48 | 34 | 70 | 44 |  |
| CC(C)[C@H](NC(=O)CN1CCN(CC(=O)O)C1=O)C(=O)N1CCC[C@H]1C(=O)N[C@H](C(=O)C(F)(F)F)C(C)C | 97 | 84 | 45 |  |  | ED50 (Hamster [7]): 1.2 mg/kg; ED50 (Hamster [8]): 0.42 mg/kg/h; solubility [9]: > 1000 mg/mL; MED (Hamster [10]): 3 mg/kg/h; Activity (Mus musculus [11]): Non-toxic; inhibition (Mus musculus [12]): Active |
| CC(C)[C@H](NC(=O)[C@@H]1CCCN1C(=O)[C@@H](NC(=O)COc1ccc(OCC(=O)O)cc1)C(C)C)C(=O)c1nc2ccccc2o1 |  |  |  | 38 |  | inhibition in vivo at 30 mg/kg (Hamster [4]): 56% |
| CC(C)[C@H](NC(=O)Cn1ccc(=O)n(CC(=O)O)c1=O)C(=O)N1CCC[C@H]1C(=O)N[C@H](C(=O)C(F)(F)F)C(C)C (mixture of isomers) | 79 | 7.6 | -1.2 |  |  |  |
| CC(C)[C@H](NC(=O)[C@@H]1CCCN1C(=O)[C@@H](NC(=O)Cn1ncc(=O)n(CC(=O)O)c1=O)C(C)C)C(=O)c1nc2ccccc2o1 |  |  |  | 33 | 14 |  |
| CC(C)[C@H](NC(=O)[C@@H]1CCCN1C(=O)[C@@H](NC(=O)Cn1ccc(=O)n(CC(=O)O)c1=O)C(C)C)C(=O)C(=O)NCc1ccccc1 | 90 | 78 | 32 |  |  |  |
| CC(C)[C@H](NC(=O)[C@@H]1CCCN1C(=O)[C@@H](NC(=O)CN1C(=O)N(CC(=O)O)C(=O)C1(C)C)C(C)C)C(=O)c1nc2ccccc2o1 |  |  |  | 42 | 40 |  |
| CC(C)[C@H](NC(=O)[C@@H]1CCCN1C(=O)[C@@H](NC(=O)CN1C(=O)CN(CC(=O)O)C1=O)C(C)C)C(=O)c1nc2ccccc2o1 | 53 | 57 | 39 | 72 | 37 | inhibition in vivo at 30 mg/kg (Hamster [4]): 81% |
| CC(C)[C@H](NC(=O)[C@@H]1CCCN1C(=O)[C@@H](NC(=O)CN1CCN(CC(=O)O)C1=O)C(C)C)C(=O)c1nc2ccccc2o1 | 90 | 31 | 25 | 68 | 22 |  |
| CC(C)[C@H](NC(=O)[C@@H]1CCCN1C(=O)[C@@H](NC(=O)CN1CC(=O)N(CC(=O)O)CC1=O)C(C)C)C(=O)c1nc2ccccc2o1 | 90 | 73 | 55 | 67 | 20 |  |
| CC(C)[C@H](NC(=O)[C@@H]1CCCN1C(=O)[C@@H](NC(=O)CN1CCN(CC(=O)O)C(=O)C1=O)C(C)C)C(=O)C(=O)NCc1ccccc1 | 89 | 47 | 31 |  |  |  |
| CC(C)[C@H](NC(=O)[C@@H]1CCCN1C(=O)[C@@H](NC(=O)CN1CCN(CC(=O)O)C(=O)C1=O)C(C)C)C(=O)c1nc2ccccc2o1 | 95 | 76 | 41 | 88 | 57 |  |
| CC(C)[C@H](NC(=O)[C@@H]1CCCN1C(=O)[C@@H](NC(=O)CN1CC(=O)N(CC(=O)O)C1=O)C(C)C)C(=O)c1nc2ccccc2o1 | 78 | 44 | -7 | 67 | 32 | inhibition in vivo at 30 mg/kg (Hamster [4]): 91% |
| Cc1nn(CC(=O)N[C@H](C(=O)N2CCC[C@H]2C(=O)N[C@H](C(=O)c2nc3ccccc3o2)C(C)C)C(C)C)c(=O)n(CC(=O)O)c1=O |  |  |  | 48 |  |  |
| CC(C)[C@H](NC(=O)[C@@H]1CCCN1C(=O)[C@@H](NC(=O)Cn1c(=O)ccn(CC(=O)O)c1=O)C(C)C)C(=O)c1nc2ccccc2o1 |  |  |  | 47 | 34 | inhibition in vivo at 30 mg/kg (Hamster [4]): 94% |
| CC(C)[C@H](NC(=O)[C@@H]1CCCN1C(=O)[C@@H](NC(=O)CN1CCC(=O)N(CC(=O)O)C1=O)C(C)C)C(=O)c1nc2ccccc2o1 |  |  |  | 34 | 38 |  |
| CC(C)[C@H](NC(=O)[C@@H]1CCCN1C(=O)[C@@H](NC(=O)CN1C(=O)N(CC(=O)O)C(C)(C)C1=O)C(C)C)C(=O)c1nc2ccccc2o1 |  |  |  | 59 | 20 |  |
